Assay results reported in ChEMBL document CHEMBL2169836 (J Med Chem, 2012).
pIC50: −log10 of the molar value. Activity calls are given as the source filed them. The calls are words filed in the database; no cut-off is given here.

Key:
[1] = molecular target: T1, Sodium/hydrogen exchanger 1 (Homo sapiens, UniProt P19634); assay: Inhibition of NHE1 in human HT-29 cells assessed as intracellular pH change after 30 mins in presence of plasma protein; type: cell-based
[2] = molecular target: T1, Sodium/hydrogen exchanger 1; assay: Inhibition of NHE1 in human HT-29 cells assessed as intracellular pH change after 30 mins; type: cell-based
Cytochrome P450 2D6 = Cytochrome P450 2D6 (Homo sapiens, UniProt P10635); assay: Inhibition of CYP2D6 in human liver microsomes using 3-[2-(N,N-diethyl-N-methylamino)ethyl]-7- methoxy-4-methylcoumarin as substrate after 45 mins by LC/MS/MS analysis; type: ADME, Microsome
[3] = Mean resident time in jugular and femoral vein precannulated Sprague-Dawley rat at 1 mg/kg, iv by LC/MS/MS analysis; type: ADME, organism-based; set-up: dose 1 mg/kg, route intravenous; conditions: in vivo
Cytochrome P450 2C19 = Cytochrome P450 2C19 (Homo sapiens, UniProt P33261); assay: Inhibition of CYP2C19 in human liver microsomes using 7-ethoxy-3-cyanocoumarin as substrate after 45 mins by LC/MS/MS analysis; type: ADME, Microsome
[4] = Metabolic stability in rat liver microsomes at 1 uM up to 60 mins by LC/MS/MS analysis relative to hepatic blood flow; type: ADME, Microsome; conditions: read-out: Stability
Cytochrome P450 3A4 = Cytochrome P450 3A4 (Homo sapiens, UniProt P08684); assay: Inhibition of CYP3A4 in human liver microsomes using 7-benzyloxy-4-(trifluoromethyl)-coumarin as substrate after 30 mins by LC/MS/MS analysis; type: ADME, Microsome
[5] = Permeability of the compound by PAMPA; type: ADME; conditions: read-out: permeability
Procedure, shortened: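 Donor buffers were set to pH 5.0, 6.2 and 7.4 with NaOH, and ASB7.4 buffer was used as acceptor. Filters (0.45 pore, 125 μm thick) were lipid-coated. A 10 mM DMSO stock was diluted to 41.7 μM in donor buffer. The sandwich was incubated 4 h without stirring. Reference, donor and acceptor concentrations were read in duplicate by UV plate reader, and ratings were assigned from permeation velocity.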

Cytochrome P450 2C9 = Cytochrome P450 2C9 (Homo sapiens, UniProt P11712); assay: Inhibition of CYP2C9 in human liver microsomes using 7-methoxy-4-(trifluoromethyl)-coumarin as substrate after 45 mins by LC/MS/MS analysis; type: ADME, Microsome
Rattus norvegicus = assay: Clearance in jugular and femoral vein precannulated Sprague-Dawley rat at 1 mg/kg, iv by LC/MS/MS analysis relative to hepatic blood flow; type: ADME, organism-based, Liver; set-up: dose 1 mg/kg, route intravenous; conditions: in vivo
[6] = molecular target: Voltage-gated inwardly rectifying potassium channel KCNH2 (Homo sapiens, UniProt Q12809); assay: Inhibition of human ERG expressed in HEK 293 cells by PatchXpress assay; type: cell-based, HEK293
[7] = Metabolic stability in human liver microsomes at 1 uM up to 60 mins by LC/MS/MS analysis relative to hepatic blood flow; type: ADME, Microsome; conditions: read-out: Stability
[8] = Volume of distribution at steady state in jugular and femoral vein precannulated Sprague-Dawley rat at 1 mg/kg, iv by LC/MS/MS analysis; type: ADME, organism-based; set-up: dose 1 mg/kg, route intravenous; conditions: in vivo, read-out: Vdss
Caco-2 = assay: Efflux ratio of permeability from […] side in human Caco2 cells at 10 uM up to 150 mins; type: ADME, cell-based; conditions: caco-2, 2.5 h
[9] = Oral bioavailability in jugular and femoral vein precannulated Sprague-Dawley rat plasma at 5 mg/kg by LC/MS/MS analysis; type: ADME, organism-based
[10] = Volume of distribution at steady state in overnight fasted Beagle dog at 1 mg/kg, iv; type: ADME, organism-based, Canis lupus familiaris; set-up: dose 1 mg/kg, route intravenous; conditions: in vivo, read-out: Vdss
Canis familiaris = assay: Clearance in overnight fasted Beagle dog at 1 mg/kg, iv relative to hepatic blood flow; type: ADME, organism-based, Canis lupus familiaris, Liver; set-up: dose 1 mg/kg, route intravenous; conditions: in vivo
[11] = Oral bioavailability in overnight fasted Beagle dog at 5 mg/kg; type: ADME, organism-based, Canis lupus familiaris; conditions: in vivo
[12] = molecular target: T2, Sodium/hydrogen exchanger 3 (Homo sapiens) (UniProt P48764); assay: Inhibition of NHE3 transfected in Chinese hamster PS120 assessed as intracellular pH change up to 16 uM; type: cell-based
T2 sequence (whole entry): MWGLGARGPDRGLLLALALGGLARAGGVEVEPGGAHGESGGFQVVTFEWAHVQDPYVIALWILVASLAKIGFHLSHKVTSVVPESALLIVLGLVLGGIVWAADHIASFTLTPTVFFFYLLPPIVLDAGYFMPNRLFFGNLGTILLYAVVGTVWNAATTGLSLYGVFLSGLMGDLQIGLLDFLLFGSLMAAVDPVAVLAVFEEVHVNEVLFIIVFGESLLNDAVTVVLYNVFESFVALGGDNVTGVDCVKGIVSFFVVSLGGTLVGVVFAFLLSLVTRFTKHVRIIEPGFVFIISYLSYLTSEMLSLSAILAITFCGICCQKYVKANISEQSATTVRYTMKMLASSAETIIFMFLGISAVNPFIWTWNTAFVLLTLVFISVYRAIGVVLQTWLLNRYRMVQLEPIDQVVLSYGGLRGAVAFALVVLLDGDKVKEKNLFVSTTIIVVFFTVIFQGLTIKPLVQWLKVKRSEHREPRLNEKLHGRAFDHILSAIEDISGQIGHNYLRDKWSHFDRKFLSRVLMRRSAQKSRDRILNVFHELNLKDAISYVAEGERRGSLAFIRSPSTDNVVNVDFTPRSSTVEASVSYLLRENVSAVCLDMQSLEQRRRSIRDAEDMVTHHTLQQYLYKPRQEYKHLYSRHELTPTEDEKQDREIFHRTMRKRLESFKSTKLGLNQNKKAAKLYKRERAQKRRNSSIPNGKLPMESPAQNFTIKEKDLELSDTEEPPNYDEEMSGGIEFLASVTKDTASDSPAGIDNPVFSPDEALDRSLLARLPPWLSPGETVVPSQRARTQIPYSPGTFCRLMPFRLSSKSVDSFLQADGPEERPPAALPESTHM

[13] = Mean resident time in overnight fasted Beagle dog at 1 mg/kg, iv; type: ADME, organism-based, Canis lupus familiaris; set-up: dose 1 mg/kg, route intravenous; conditions: in vivo

T1 sequence (P19634 whole entry): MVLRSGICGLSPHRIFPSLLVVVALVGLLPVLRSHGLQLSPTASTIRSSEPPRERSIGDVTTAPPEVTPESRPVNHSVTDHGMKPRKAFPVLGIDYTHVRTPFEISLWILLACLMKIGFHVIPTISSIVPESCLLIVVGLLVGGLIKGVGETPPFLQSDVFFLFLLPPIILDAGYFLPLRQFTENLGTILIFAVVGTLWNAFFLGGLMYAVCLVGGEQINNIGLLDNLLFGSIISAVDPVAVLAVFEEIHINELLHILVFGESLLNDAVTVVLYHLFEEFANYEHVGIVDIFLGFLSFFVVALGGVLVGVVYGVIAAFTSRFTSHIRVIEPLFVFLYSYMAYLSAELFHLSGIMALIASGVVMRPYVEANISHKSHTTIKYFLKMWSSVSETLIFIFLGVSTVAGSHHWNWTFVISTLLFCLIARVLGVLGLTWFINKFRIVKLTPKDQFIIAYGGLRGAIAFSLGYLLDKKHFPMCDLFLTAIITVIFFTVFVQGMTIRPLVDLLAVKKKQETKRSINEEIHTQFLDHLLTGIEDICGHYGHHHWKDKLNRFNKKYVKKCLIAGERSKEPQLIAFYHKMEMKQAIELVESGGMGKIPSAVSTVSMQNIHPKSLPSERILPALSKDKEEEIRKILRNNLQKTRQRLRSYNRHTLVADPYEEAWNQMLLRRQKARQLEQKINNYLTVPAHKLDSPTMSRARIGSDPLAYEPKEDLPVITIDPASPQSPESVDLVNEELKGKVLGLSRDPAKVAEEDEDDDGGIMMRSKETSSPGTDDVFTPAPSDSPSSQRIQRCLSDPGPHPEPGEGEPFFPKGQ
Chain of Voltage-gated inwardly rectifying potassium channel KCNH2 (Q12809 whole entry): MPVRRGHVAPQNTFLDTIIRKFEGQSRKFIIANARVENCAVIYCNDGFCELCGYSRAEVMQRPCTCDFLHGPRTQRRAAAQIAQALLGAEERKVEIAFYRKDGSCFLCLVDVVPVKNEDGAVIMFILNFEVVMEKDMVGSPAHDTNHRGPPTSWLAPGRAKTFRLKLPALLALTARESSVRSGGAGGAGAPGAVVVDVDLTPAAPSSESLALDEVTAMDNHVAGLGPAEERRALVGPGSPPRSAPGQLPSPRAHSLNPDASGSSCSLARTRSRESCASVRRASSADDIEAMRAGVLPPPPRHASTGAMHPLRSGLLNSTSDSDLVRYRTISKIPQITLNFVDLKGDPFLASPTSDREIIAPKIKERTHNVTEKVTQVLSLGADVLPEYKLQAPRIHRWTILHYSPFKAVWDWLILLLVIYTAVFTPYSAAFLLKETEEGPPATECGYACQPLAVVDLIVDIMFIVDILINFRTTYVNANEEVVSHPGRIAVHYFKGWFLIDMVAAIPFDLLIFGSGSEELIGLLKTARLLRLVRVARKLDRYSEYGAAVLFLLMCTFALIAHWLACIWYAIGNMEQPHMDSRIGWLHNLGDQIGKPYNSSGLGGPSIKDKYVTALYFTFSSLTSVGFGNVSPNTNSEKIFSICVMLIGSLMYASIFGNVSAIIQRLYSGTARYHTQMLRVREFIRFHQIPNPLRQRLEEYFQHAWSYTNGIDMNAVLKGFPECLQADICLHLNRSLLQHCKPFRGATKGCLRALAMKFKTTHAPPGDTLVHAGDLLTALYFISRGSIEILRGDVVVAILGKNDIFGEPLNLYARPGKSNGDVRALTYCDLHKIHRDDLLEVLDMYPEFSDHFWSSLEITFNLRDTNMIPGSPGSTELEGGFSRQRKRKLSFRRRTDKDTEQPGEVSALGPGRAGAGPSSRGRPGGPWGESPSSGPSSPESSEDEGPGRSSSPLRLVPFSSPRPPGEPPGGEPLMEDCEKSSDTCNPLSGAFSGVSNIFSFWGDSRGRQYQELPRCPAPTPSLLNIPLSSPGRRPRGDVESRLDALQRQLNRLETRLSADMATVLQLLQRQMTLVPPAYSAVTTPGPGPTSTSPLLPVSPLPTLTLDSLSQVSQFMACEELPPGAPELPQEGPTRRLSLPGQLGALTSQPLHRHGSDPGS
Chain of Cytochrome P450 2C19 (P33261 whole entry): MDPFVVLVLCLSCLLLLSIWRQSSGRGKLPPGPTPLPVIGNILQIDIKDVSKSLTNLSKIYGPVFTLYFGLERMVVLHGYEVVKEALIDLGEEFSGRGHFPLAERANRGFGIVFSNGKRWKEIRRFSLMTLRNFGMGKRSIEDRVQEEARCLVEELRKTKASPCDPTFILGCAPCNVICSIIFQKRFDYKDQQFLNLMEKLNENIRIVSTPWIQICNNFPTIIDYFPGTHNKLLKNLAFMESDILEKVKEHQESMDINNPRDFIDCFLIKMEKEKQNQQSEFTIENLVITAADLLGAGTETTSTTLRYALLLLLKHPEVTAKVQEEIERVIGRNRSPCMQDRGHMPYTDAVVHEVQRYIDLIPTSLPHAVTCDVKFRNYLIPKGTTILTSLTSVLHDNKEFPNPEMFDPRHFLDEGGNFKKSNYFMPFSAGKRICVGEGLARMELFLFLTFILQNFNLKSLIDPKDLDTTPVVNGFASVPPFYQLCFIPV
Chain of Cytochrome P450 2D6 (P10635 whole entry): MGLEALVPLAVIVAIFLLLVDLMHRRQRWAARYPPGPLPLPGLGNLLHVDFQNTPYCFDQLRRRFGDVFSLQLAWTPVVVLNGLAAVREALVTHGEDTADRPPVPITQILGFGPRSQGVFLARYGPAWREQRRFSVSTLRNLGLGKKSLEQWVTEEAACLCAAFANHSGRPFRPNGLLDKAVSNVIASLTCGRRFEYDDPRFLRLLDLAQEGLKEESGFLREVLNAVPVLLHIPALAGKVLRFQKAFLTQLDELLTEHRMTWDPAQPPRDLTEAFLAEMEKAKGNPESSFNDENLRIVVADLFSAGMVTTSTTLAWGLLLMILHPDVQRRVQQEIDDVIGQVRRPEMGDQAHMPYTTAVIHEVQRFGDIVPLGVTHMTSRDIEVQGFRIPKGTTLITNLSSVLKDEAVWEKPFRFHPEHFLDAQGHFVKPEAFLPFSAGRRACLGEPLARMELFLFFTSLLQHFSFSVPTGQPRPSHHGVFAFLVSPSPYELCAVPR
Chain of Cytochrome P450 3A4 (P08684 whole entry): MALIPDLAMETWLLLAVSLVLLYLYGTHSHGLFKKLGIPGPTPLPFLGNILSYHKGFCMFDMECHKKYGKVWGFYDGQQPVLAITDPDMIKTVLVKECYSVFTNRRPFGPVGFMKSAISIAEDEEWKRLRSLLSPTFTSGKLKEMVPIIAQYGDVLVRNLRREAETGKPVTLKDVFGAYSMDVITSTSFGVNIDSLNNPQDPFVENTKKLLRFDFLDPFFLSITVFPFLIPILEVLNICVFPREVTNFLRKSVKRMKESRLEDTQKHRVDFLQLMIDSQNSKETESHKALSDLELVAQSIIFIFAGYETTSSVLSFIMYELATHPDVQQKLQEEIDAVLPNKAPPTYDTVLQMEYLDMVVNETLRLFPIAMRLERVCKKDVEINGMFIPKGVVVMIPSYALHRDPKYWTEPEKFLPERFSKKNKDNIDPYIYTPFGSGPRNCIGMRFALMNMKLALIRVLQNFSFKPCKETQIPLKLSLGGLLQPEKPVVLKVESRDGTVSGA
Chain of Cytochrome P450 2C9 (P11712 whole entry): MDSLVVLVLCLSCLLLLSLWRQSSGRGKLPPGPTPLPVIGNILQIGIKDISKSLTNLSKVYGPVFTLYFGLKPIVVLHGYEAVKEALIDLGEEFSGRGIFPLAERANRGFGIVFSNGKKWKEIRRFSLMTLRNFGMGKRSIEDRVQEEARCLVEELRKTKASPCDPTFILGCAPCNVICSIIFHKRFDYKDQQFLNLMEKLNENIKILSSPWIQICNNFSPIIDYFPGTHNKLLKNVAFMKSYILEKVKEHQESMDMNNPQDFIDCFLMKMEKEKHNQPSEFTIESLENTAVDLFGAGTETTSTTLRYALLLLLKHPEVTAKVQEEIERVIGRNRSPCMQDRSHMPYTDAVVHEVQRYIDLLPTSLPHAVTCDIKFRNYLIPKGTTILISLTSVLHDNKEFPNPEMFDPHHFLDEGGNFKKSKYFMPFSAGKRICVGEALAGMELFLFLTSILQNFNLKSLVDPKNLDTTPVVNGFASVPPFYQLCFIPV

SMILES	inhibition [1]	pIC50 [2]	pIC50 (Cytochrome P450 2D6)	MRT [3] [h]	pIC50 (Cytochrome P450 2C19)	hepatic extraction ratio at 1 h, 1 µM [4]	pIC50 (Cytochrome P450 3A4)	Papp [5] [×10⁻⁶ cm/s]	pIC50 (Cytochrome P450 2C9)	CL (Rattus norvegicus) [%]	hepatic extraction ratio at 1 h, 1 µM [7]	Vd [8] [L/kg]	Ratio (Caco-2)	bioavailability [9] [%]	Vd [10] [L/kg]	CL (Canis familiaris) [%]	bioavailability [11] [%]	inhibition [12]	MRT [13] [h]	pIC50 [6]
CCC(=O)N1CCC(c2cc(C)c(C(=O)NC(=N)N)cc2S(C)(=O)=O)CC1		7.82		0.3						54		0.95	14	1						
CCC(=O)N1CCC(c2ccc(C(=O)NC(=N)N)cc2C(F)(F)F)CC1		7.96		5.3				≥ 2		4.4		1		49	2	8.1	49	inactive	14	

Continued by rising pIC50 [2], values first:

inhibition [1]	pIC50 [2]	pIC50 (Cytochrome P450 2D6)	MRT [3] [h]	pIC50 (Cytochrome P450 2C19)	hepatic extraction ratio at 1 h, 1 µM [4]	pIC50 (Cytochrome P450 3A4)	Papp [5] [×10⁻⁶ cm/s]	pIC50 (Cytochrome P450 2C9)	CL (Rattus norvegicus) [%]	hepatic extraction ratio at 1 h, 1 µM [7]	Vd [8] [L/kg]	Ratio (Caco-2)	bioavailability [9] [%]	Vd [10] [L/kg]	CL (Canis familiaris) [%]	bioavailability [11] [%]	inhibition [12]	MRT [13] [h]	SMILES	pIC50 [6]
Active	6.76																		N=C(N)NC(=O)c1ccc(N2CCCC(NC(=O)c3ccc[nH]3)C2)c(C(F)(F)F)c1 (racemic)	
	7.85	< 4.52	1	4.80	0.12	4.59	≥ 2	4.74	31	0.47	1.4								Cn1ccnc1C(=O)N1CCC(c2ccc(C(=O)NC(=N)N)cc2C(F)(F)F)CC1	< 4.52
	8.00	< 4.52	1.4	5.10	0.36	< 4.52	≥ 2	4.60	21	0.06	1.3								COCC(=O)N1CCC(c2ccc(C(=O)NC(=N)N)cc2C(F)(F)F)CC1	< 4.52
